Experimental data from ChEMBL document CHEMBL1143700, “Antiangiogenic versus cytotoxic activity in analogues of aeroplysinin-1” (Bioorg Med Chem, 2007).
In brackets after ≈: the same amount, converted by molar mass.

Legend:
[1] = Ratio of MIC for BAEC sprouting to IC50 for BAEC; assay type: functional, Bos taurus
[2] = Cytotoxicity against BAEC after 2 days by MTT assay; assay type: cell-based, Bos taurus
In short: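 BAE cells (primary bovine aortic endothelium, collagenase-isolated; grown in DMEM/20% FBS), 8·10³ per well, exposed to serial dilutions for 2 days at 37 °C, 5% CO₂. MTT (5 mg/mL in PBS) then added for a further 2 h at 37 °C. Formazan dissolved in DMSO and read spectrophotometrically. IC50 = concentration inhibiting growth by 50%; ">" means not reached at the top concentration tested.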

[3] = Effect on tube formation of BAEC assessed as sprouting inhibition after 48 hrs; assay type: functional, Bos taurus
In short: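 BAE cells coated onto Cytodex 3 microcarrier beads over 48 h at 37 °C, 5% CO₂. Beads (250/mL) seeded onto Matrigel in wells containing compound; medium added after 30 min. After 48 h, sprout extent and length scored by microscopy against untreated wells. MIC = lowest concentration with no tube formation; ">" means not reached at the top concentration tested.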

[4] = Bos taurus, 48 h, read-out: MIC

MIC [3, 4]	MIC [3]	SMILES	Ratio [1]	IC50 ([2]; Bos taurus, BAEC, 48 h)	IC50 ([2]; baec)
2 µM (≈ 0.678 µg/mL)	–	COC1=C(Br)[C@H](O)[C@](O)(CC#N)C=C1Br (single isomer, unassigned)	14	29 µM	–
> 12.5 µM	–	COc1c(Br)cc(C=O)c(OCc2ccccc2)c1Br	–	> 12.5 µM	–
15 µM (≈ 5.1 µg/mL)	–	COC1=C(Br)C(=O)[C@@]2(CO2)C(OC)=C1Br	–	> 15 µM	–
> 28 µM	–	COc1c(Br)cc2c(c1Br)OCC(O)OC2 (centres undefined)	–	> 28 µM	–
2 µM (≈ 1.12 µg/mL)	–	O=C1C2(Br)C=C(Br)C([C@H]3[C@]2(Br)C=C(Br)C(=O)[C@]32CO2)[C@@]12CO2 (some centres undefined)	2	4 µM	–
> 28 µM	–	COc1c(Br)cc(/C=C2\N=C(c3ccccc3)OC2=O)c(OCc2cc(N(C)C)ccc2Br)c1Br [listing 1 of 2 here]	–	–	71 µM
> 44 µM	–	COc1c(Br)cc(C=O)c(OC(=O)c2ccc(N(C)C)cc2)c1Br	–	> 22 µM	–
25 µM (≈ 5.03 µg/mL)	–	O=C1C=CC(Br)=C[C@]12CO2	–	> 25 µM	–
33 µM (≈ 5.02 µg/mL)	–	COC1=CC(=O)[C@]2(C=C1)CO2	1	33 µM	–
> 17 µM	–	COc1c(Br)cc(/C=C2\N=C(c3ccccc3)OC2=O)c(OC(=O)c2ccc(N(C)C)cc2)c1Br	–	83 µM	–
> 16 µM	–	COc1c(Br)cc(CO)c(O)c1Br	–	> 16 µM	–
> 22 µM	–	COC1=CC(=O)[C@]2(C=C1Br)CO2	–	> 22 µM	–
> 14 µM	–	COC(=O)/C=C/c1cc(Br)c(OC)c(Br)c1O	–	> 14 µM	–
–	>30 µM	COc1c(Br)cc(/C=C2\N=C(c3ccccc3)OC2=O)c(OCc2cc(N(C)C)ccc2Br)c1Br [listing 2 of 2 here]	–	–	> 15 µM
52 µM (≈ 19.9 µg/mL)	–	COC(=O)COc1c(C=O)cc(Br)c(OC)c1Br	3	151 µM	–
2 µM (≈ 0.56 µg/mL)	–	O=C1C(Br)=CC(Br)=C[C@]12CO2	6	12 µM	–

MIC [3, 4]	MIC [3]	SMILES	Ratio [1]	IC50 ([2]; Bos taurus, BAEC, 48 h)	IC50 ([2]; baec)
> 33 µM	–	COc1ccc(C=O)c(O)c1	–	> 33 µM	–
> 22 µM	–	COc1c(Br)cc(/C=C2\N=C(c3ccccc3)OC2=O)c(O)c1Br	–	> 22 µM	–
> 16 µM	–	COc1c(Br)cc(C=O)c(O)c1Br	–	806 µM	–
> 12 µM	–	COc1c(Br)cc(CO)c(OCc2ccccc2)c1Br	–	> 12 µM	–
> 38 µM	–	COc1c(Br)cc(C=O)c(OCc2cc(N(C)C)ccc2Br)c1Br	–	> 19 µM	–
> 26 µM	–	COC(=O)COc1c(CO)cc(Br)c(OC)c1Br	–	> 26 µM	–
1 µM (≈ 0.543 µg/mL)	–	COc1c(Br)cc(/C=C2\N=C(c3ccccc3)OC2=O)c(OCc2ccccc2)c1Br	921	921 µM	–
33 µM (≈ 11.6 µg/mL)	–	COc1c(Br)cc(C=O)c(OC(C)=O)c1Br	0.7	23 µM	–
3 µM (≈ 0.693 µg/mL)	–	COC1=C(Br)C(=O)[C@]2(C=C1)CO2	4	11 µM	–
3 µM (≈ 0.93 µg/mL)	–	COC1=C(Br)C(=O)[C@]2(C=C1Br)CO2	54	161 µM	–
> 27 µM	–	COC(=O)CCc1cc(Br)c(OC)c(Br)c1O	–	136 µM	–
> 35 µM	–	COC(=O)/C(=C/c1cc(Br)c(OC)c(Br)c1OCc1ccccc1)NC(=O)c1ccccc1	–	> 17 µM	–
71 µM (≈ 20 µg/mL)	–	OCc1cc(Br)cc(Br)c1O	–	> 35 µM	–
27 µM (≈ 15 µg/mL)	–	COc1c(Br)cc(/C=C2\N=C(c3ccccc3)OC2=O)c(OC(=O)c2ccccc2)c1Br	–	> 18 µM	–
28 µM (≈ 9.97 µg/mL)	–	COc1c(Br)cc(CO)c(OCCO)c1Br	–	> 28 µM	–
71 µM (≈ 19.9 µg/mL)	–	O=Cc1cc(Br)cc(Br)c1O	0.5	36 µM	–
